Test results published in ChEMBL document CHEMBL5108090, “Structure-activity relationship study of PROTACs against hematopoietic prostaglandin D2 synthase” (RSC Med Chem, 2022).
The source made the active and inactive calls. No cut-off for these calls is given here.

Assays:
[1] = biological target: T1, Hematopoietic prostaglandin D synthase (Homo sapiens, UniProt O60760); assay: Binding affinity to recombinant human H-PGDS incubated for 1 hrs by competitive fluorescence polarization assay
Procedure, shortened: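 Competitive FP assay using a commercial kit. Recombinant human H-PGDS, glutathione and fluorescent probe in assay buffer. Compounds were added from DMSO stocks at final 2.50 μM to 2.44 nM (11 points), in triplicate, for 1 h at room temperature. Read at ex 470/em 530 nm in mP. IC50 is the concentration giving a 50% mP reduction, from a semi-log plot.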

[2] = biological target: T1, Hematopoietic prostaglandin D synthase; assay: Inhibition of H-PGDS in human KU812 cells assessed as reduction in A23187-stimulated PGD2 levels at 10 nM preincubated for 24 hrs followed by A23187 stimulation for 30 mins by ELISA analysis; format: cell-based; settings: KU812 cell line, time 24.5 hrs
Procedure, shortened: (§1)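 KU812 cells (human CML; RPMI-1640, 10% FBS, penicillin–streptomycin) were treated with compound for 24 h. They were then stimulated with 5 μM calcium ionophore A23187 for 30 min. PGD2 in the culture medium was quantified by PGD2-MOX ELISA per the kit instructions.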

[3] = biological target: T2, Protein cereblon/Hematopoietic prostaglandin D synthase (Homo sapiens, UniProt O60760+Q96SW2); assay: PROTAC activity at CRBN/H-PGDS in human KU812 cells assessed as reduction in H-PGDS levels incubated for 24 hrs by Western blotting analysis; format: cell-based, KU812 cell line
Procedure, shortened: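 KU812 cells were incubated with a compound concentration series for 24 h. SDS lysates (equal protein) were blotted for H-PGDS and β-actin with ECL quantification. The H-PGDS/actin ratio was set relative to DMSO (100%); mean ± SEM, n = 3. DC50 came from a linear fit through the three points spanning 50% protein level.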
Target sequence in this assay (O60760 whole entry): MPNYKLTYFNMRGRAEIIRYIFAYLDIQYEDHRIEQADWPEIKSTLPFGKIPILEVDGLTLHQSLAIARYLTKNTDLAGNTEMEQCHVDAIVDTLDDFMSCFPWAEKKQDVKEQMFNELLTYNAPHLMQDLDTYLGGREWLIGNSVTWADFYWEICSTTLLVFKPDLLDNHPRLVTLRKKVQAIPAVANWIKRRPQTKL
Target sequence in this assay (Q96SW2 whole entry): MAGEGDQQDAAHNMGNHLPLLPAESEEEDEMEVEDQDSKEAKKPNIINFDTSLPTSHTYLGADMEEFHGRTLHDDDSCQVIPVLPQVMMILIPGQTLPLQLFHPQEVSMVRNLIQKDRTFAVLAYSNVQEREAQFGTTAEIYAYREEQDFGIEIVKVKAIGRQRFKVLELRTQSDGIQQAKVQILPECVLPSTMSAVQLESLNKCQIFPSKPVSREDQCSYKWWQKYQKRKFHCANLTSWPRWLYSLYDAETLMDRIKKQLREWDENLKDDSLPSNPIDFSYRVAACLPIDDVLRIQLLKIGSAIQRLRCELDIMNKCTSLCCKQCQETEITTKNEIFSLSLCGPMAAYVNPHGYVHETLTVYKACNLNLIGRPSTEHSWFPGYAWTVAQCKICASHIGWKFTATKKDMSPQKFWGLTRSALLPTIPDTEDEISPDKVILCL

[4] = biological target: T2, Protein cereblon/Hematopoietic prostaglandin D synthase; assay: PROTAC activity at CRBN/H-PGDS in human KU812 cells assessed as reduction in A23187-stimulated PGD2 levels at 10 nM preincubated for 24 hrs followed by A23187 stimulation for 30 mins by ELISA analysis relative to control; format: cell-based; settings: KU812 cell line, time 24.5 hrs; procedure, shortened: as §1
Target sequence in this assay (O60760 whole entry, looked up): as the sequence (O60760 whole entry) above
Target sequence in this assay (Q96SW2 whole entry, looked up): as the sequence (Q96SW2 whole entry) above

[5] = biological target: T2, Protein cereblon/Hematopoietic prostaglandin D synthase; assay: PROTAC activity at CRBN/H-PGDS in human KU812 cells assessed as reduction in H-PGDS levels at 1 nM incubated for 6 hrs by Western blotting analysis; format: cell-based; settings: KU812 cell line
Procedure, shortened: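 KU812 cells were exposed to compound for 6 h, with MG132 or MLN7243 co-treatment or ligand competition in some arms. Lysates in SDS buffer were boiled and equal protein by BCA was run on SDS-PAGE. Blots used anti-H-PGDS and anti-β-actin with ECL detection. H-PGDS/β-actin was normalized to the DMSO control (100%); mean ± SEM, n = 3.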
Target sequence in this assay (O60760 whole entry, looked up): as the sequence (O60760 whole entry) above
Target sequence in this assay (Q96SW2 whole entry, looked up): as the sequence (Q96SW2 whole entry) above

T1 sequence (O60760 whole entry): as the sequence (O60760 whole entry) above

IC50 [1] | inhibition [2] | DC50 [3] | Activity [4] | Activity [5] | Compound
211 nM | Active |  |  |  | O=C(Nc1ccc(N2CCC(C(=O)N3CCOCC3)CC2)cc1)c1cnc(Oc2ccccc2)nc1
124 nM |  | 0.0238 nM | Active |  | Cn1cccc1C(=O)N1CCN(C(=O)Nc2ccc(N3CCC(C(=O)N4CCN(c5ccc6c(c5)C(=O)N(C5CCC(=O)NC5=O)C6=O)CC4)CC3)cc2)CC1 (configuration not stated)
134 nM | Active |  |  |  | Cn1cccc1C(=O)N1CCN(C(=O)Nc2ccc(N3CCC(C(=O)N4CCOCC4)CC3)cc2)CC1
78.1 nM |  | 0.0714 nM | Active |  | Cn1cccc1C(=O)N1CCN(C(=O)Nc2ccc(N3CCC(C(=O)N4CCN(c5cccc6c5C(=O)N(C5CCC(=O)NC5=O)C6=O)CC4)CC3)cc2)CC1 (configuration not stated)
116 nM |  | 0.0187 nM | Active |  | O=C1CCC(N2C(=O)c3cccc(N4CCN(C(=O)C5CCN(c6ccc(NC(=O)c7cnc(Oc8ccccc8)nc7)cc6)CC5)CC4)c3C2=O)C(=O)N1 (configuration not stated)
196 nM |  | 0.0276 nM | Active | Active | O=C1CCC(N2C(=O)c3ccc(N4CCN(C(=O)C5CCN(c6ccc(NC(=O)c7cnc(Oc8ccccc8)nc7)cc6)CC5)CC4)cc3C2=O)C(=O)N1 (configuration not stated)
